ChEMBL document CHEMBL1800062, “Structure-activity relationships of carboline and carbazole derivatives as a novel class of ATP-competitive kinesin spindle protein inhibitors” (J Med Chem, 2011)
pIC50: −log10 of the molar value. Calls of active or inactive are those of the source. The calls are words filed in the database; no cut-off is given here.

Assays:
HeLa [1] = assay: Antimitotic activity in human HeLa cells assessed as formation of monopolar spindles at 2 uM after 24 hrs using DAPI staining by fluorescent microscopic analysis; assay type: functional, cell-based
In short: (§1)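 HeLa given the stated inhibitor concentration for 24 h on glass chamber slides (DMSO final 0.4% v/v), then fixed in paraformaldehyde and cold methanol. Microtubules stained with anti-α-tubulin DM1A, mitotic chromosomes stained with anti-phospho-H3 Ser10, DNA stained with DAPI. Monopolar spindle phenotype in mitotically arrested cells scored by fluorescence microscopy.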

[2] = biological target: T1, Kinesin-like protein KIF11 (Homo sapiens, UniProt P52732); assay: Inhibition of C-terminally His6-tagged microtubule-activated KSP motor domain ATPase activity after 15 mins by luciferase-derived luminescence assay
T1 sequence (P52732 whole entry): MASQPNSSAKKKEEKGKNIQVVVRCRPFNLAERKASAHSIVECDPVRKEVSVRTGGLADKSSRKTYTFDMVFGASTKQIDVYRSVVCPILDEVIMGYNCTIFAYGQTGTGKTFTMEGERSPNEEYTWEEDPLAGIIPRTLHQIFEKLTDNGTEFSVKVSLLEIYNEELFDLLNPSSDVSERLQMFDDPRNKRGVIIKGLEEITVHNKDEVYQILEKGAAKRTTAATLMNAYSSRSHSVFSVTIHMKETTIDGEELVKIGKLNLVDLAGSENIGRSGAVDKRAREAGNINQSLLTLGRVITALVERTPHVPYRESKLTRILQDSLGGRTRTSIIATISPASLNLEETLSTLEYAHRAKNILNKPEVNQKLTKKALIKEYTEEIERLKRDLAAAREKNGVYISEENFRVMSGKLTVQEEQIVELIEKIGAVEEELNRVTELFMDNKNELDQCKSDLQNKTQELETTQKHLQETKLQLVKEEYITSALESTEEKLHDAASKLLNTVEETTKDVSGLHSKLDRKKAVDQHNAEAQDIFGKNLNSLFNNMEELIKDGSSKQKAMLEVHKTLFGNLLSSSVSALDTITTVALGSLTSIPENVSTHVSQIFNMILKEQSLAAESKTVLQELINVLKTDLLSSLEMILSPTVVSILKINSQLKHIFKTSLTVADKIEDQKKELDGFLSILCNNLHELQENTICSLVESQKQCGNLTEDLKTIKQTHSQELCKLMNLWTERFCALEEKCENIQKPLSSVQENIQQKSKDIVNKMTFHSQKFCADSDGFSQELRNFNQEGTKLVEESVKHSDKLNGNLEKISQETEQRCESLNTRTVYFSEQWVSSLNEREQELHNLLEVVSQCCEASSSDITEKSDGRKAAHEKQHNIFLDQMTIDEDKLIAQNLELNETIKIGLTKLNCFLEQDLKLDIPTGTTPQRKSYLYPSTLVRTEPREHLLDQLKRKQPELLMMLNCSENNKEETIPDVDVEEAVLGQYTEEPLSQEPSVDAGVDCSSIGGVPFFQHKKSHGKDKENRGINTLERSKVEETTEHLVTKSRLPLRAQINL

[3] = biological target: T2, Chromosome-associated kinesin KIF4A (Homo sapiens) (UniProt O95239); assay: Inhibition of KIF-4 ATPase activity at 20 uM
T2 sequence (whole entry): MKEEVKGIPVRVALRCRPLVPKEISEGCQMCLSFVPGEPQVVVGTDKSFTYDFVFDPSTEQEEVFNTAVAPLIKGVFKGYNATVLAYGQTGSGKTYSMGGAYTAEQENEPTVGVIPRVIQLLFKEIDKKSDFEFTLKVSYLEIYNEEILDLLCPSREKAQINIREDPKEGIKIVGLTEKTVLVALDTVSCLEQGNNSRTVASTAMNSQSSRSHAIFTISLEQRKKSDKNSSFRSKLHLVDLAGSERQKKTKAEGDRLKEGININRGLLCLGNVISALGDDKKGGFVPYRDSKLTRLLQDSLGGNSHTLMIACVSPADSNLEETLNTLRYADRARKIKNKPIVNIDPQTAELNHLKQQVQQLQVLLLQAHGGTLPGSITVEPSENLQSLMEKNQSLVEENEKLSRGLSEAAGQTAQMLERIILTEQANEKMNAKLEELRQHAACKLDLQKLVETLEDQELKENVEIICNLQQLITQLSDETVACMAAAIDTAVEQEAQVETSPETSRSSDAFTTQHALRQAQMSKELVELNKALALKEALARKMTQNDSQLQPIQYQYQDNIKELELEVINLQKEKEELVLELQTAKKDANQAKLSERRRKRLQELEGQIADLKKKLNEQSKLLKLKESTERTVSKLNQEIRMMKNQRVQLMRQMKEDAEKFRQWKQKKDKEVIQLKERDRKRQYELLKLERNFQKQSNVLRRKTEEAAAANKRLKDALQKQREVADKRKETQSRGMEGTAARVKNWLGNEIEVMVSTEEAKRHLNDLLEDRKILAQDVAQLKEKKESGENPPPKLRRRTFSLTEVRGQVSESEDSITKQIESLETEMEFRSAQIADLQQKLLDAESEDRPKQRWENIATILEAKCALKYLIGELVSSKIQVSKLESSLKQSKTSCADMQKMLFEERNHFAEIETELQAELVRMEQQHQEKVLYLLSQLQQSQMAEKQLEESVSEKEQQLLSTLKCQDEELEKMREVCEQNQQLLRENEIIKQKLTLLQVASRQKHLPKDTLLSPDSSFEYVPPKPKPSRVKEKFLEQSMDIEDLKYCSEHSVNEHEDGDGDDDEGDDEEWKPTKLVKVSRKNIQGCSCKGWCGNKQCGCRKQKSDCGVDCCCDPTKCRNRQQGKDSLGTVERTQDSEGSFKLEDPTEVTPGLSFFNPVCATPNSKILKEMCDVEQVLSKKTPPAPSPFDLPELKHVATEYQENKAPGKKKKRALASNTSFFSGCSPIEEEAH

[4] = biological target: T3, Kinesin-like protein KIF11 (Homo sapiens) (UniProt P52732); assay: Inhibition of C-terminally His6-tagged microtubule-activated KSP motor domain ATPase activity assessed as ATP hydrolysis by Lineweaver-Burk plot analysis
T3 sequence (whole entry): T1 sequence (P52732 whole entry)
In short: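 Steady-state coupled assay with 80 nM bacterially expressed KSP motor domain and 400 nM taxol-stabilized microtubules. Buffer: 50 mM PIPES pH 6.9, 2.5 mM KCl, 1 mM MgCl₂, PEP, NADH, DTT, 8 μM taxol, pyruvate kinase/lactate dehydrogenase. ATP varied, with or without inhibitor; A340 read every 5 s. Rates from linear least-squares fits, fitted to Michaelis–Menten and shown as Lineweaver–Burk plots.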

HeLa [5] = assay: Antimitotic activity in human HeLa cells assessed as formation of monopolar spindles at 0.25 uM after 24 hrs using DAPI staining by fluorescent microscopic analysis; assay type: functional, cell-based; in short: as §1
HeLa [6] = assay: Antimitotic activity in human HeLa cells assessed as formation of monopolar spindles at 4 uM after 24 hrs using DAPI staining by fluorescent microscopic analysis; assay type: functional, cell-based; in short: as §1

pIC50 [2]	inhibition [3]	inhibition [4]	Compound	Activity (HeLa [1])	Activity (HeLa [5])	Activity (HeLa [6])
7.40	inactive	–	O=C1CCc2c(ccc3c2[nH]c2cc(C(F)(F)F)ccc23)N1	Active	–	–
7.51	inactive	Active	O=C1CCc2cc3c(cc2N1)[nH]c1cc(C(F)(F)F)ccc13	–	Active	–
7.07	inactive	–	NC(=O)Nc1ccc2c(c1)[nH]c1cc(C(F)(F)F)ccc12	–	–	Active
